Screens (PubChem BioAssay)
Measles CPE: protection of cells from measles virus | protection (pct of control), % at 4 µM | 140,000 compounds, 1.5% hits | Measles virus-infected cells, CPE protection, absorbance; in the data active = protection mostly above about 24%, no sharp cut-off; inactive = mostly below about 26%
NFkB transloc inh: blocks IL-1B driven NFkB nuclear translocation in HUVEC cells | HUVEC IL-1B NFkB p65 nuclear translocation imaging | inhibition, % at 2 µM | 94,000 compounds, 0.43% hits;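 active = inhibition above about 30% together with a positive call from visual inspection of the well image, limit read from the data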;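 also: nuclear over cytoplasmic p65 intensity ratio measured by imaging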
FAK inh: blocks human focal adhesion kinase activity; 97,000 compounds, 0.84% hits; inhibition, %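 (tested at 7 µM)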; biochemical FAK kinase activity assay; Q05397; in the data active = inhibition above about 19%
HIV Rev-RRE inh: disrupts HIV-1 Rev binding to RRE RNA. P05866. Rev peptide-RRE RNA binding, FRET. 97,000 compounds, 0.79% hits. inhibition, % at 8 µM;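 active = inhibition above the screen-wide mean plus 3 SD, cut at about 35% in these data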
Target sequence (P05866 whole entry, looked up): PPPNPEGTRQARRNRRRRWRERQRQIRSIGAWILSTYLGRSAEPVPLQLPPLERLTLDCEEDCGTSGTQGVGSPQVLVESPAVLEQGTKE
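Test system: labelled RRE RNA duplex and labelled Rev peptide. Times: 5 min compound–RNA preincubation, then 15 min with peptide, 25 °C. Doses: single-dose 8 µM. Measured by: FRET, excitation 480 nm, emission 540 nm donor and 671 nm acceptor. Measure: % inhibition of FRET ratio versus controls.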
NFkB transloc pot: enhances IL-1B driven NFkB nuclear translocation. 94,000 compounds, 0.3% hits. AID 819. HUVEC IL-1B NFkB p65 nuclear translocation imaging. activation, % at 2 µM;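 active = activation above 40%, about the mean plus 3 SD, also judged a hit on visual image review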;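 also: percent activation is computed from the nuclear over cytoplasmic p65 intensity ratio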
IL1B cytotox: toxic to HUVEC cells under IL-1B stimulation. HUVEC cell count loss, Hoechst imaging, IL-1B stimulated. cell count reduction, % at 2 µM. 94,000 compounds, 0.41% hits. AID 845;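 active = cell count reduction more than 3 SD above the screen-wide mean, cut at about 70% in these data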
Each line names hits and unclear results; the compound was inactive in the other large screens. An excerpt weighted towards active compounds, which were near 3.3% of everything screened.

CCc1ccc(-c2csc(NC(=O)COC(=O)CCc3nc4ccccc4s3)n2)cc1	none (no result: NFkB transloc inh, FAK inh, HIV Rev-RRE inh, NFkB transloc pot, IL1B cytotox)
COc1ccccc1-n1c(C)nnc1SCC(=O)Nc1cccc(C(C)=O)c1	NFkB transloc inh 96, IL1B cytotox 80
CCOc1ccccc1C(=O)N(C)Cc1cc2ccccc2[nH]c1=O	none
COC(=O)c1[nH]c2cc(OC)ccc2c1NC(=O)CCN1CCSCC1	none
Cc1ccc(NC(=O)COC(=O)CNC(=O)c2ccc(Br)cc2)c(C)c1	none (no result: NFkB transloc inh, FAK inh, HIV Rev-RRE inh, NFkB transloc pot, IL1B cytotox)
S=c1[nH]nc(-c2cc(-c3ccco3)[nH]n2)n1-c1ccccc1	NFkB transloc inh 35
CC1(C)C(C=C(Cl)Cl)C1C(=O)Nc1ccc([N+](=O)[O-])cc1 (stereo not given)	none (no result: NFkB transloc inh, FAK inh, HIV Rev-RRE inh, NFkB transloc pot, IL1B cytotox)
CN(Cc1ccccc1)C(=O)c1ccccc1NC(=O)c1ccco1	NFkB transloc pot 42, IL1B cytotox 88
CCOC(=O)Cc1csc(NC(=S)NC(=O)c2ccc(F)cc2)n1	none
O=C(C1CC(c2ccccc2O)=NO1)N1CCc2ccccc2C1 (stereo not given)	Measles CPE 47
Cc1cc(C(=O)Nc2sc(C)c(C)c2C#N)no1	none
COc1ccc(OC)c(NC(=O)COC(=O)CSc2ccc(Cl)cc2)c1	Measles CPE 18 (no result: NFkB transloc inh, FAK inh, HIV Rev-RRE inh, NFkB transloc pot, IL1B cytotox)
Cc1cccc(/C=C/C(=O)c2cc(Br)ccc(=O)c2O)c1	HIV Rev-RRE inh 37
CNCCOc1nc(N2CCOCC2)nc(C)c1[N+](=O)[O-]	Measles CPE 56 (no result: NFkB transloc inh, FAK inh, HIV Rev-RRE inh, NFkB transloc pot, IL1B cytotox)
CCCCOc1ccc(C(=O)N/N=C/c2ccc(OCCN3CCCCC3)c(OC)c2)cc1	none (no result: NFkB transloc inh, FAK inh, HIV Rev-RRE inh, NFkB transloc pot, IL1B cytotox)
CCOC(=O)C1CCCN(C(=S)Nc2cccc(Cl)c2)C1 (stereo not given)	none (no result: NFkB transloc inh, FAK inh, HIV Rev-RRE inh, NFkB transloc pot, IL1B cytotox)
CCCCn1[nH]c(-c2ccccc2)cc1=O	none (no result: NFkB transloc inh, FAK inh, HIV Rev-RRE inh, NFkB transloc pot, IL1B cytotox)
CN(C)c1nc(N)nc(/C(C#N)=C/C2CC3C=CC2C3)n1 (stereo not given)	NFkB transloc pot 42
COc1ccc(OC)c(NC(=O)CSc2ccc3ccccc3c2)c1	none
CCOC(=O)c1ccc(NC(=O)COC(=O)c2cccc(Oc3ccccc3)c2)cc1	none (no result: NFkB transloc inh, FAK inh, HIV Rev-RRE inh, NFkB transloc pot, IL1B cytotox)
CCOC(=O)c1c(C)n(C)c2ccc(OC)c(NC(=O)CN3CCN(Cc4ccccc4)CC3)c12	none
CCc1ccc(C(=O)NC(C(=O)O)C(C)C)cc1 (stereo not given)	Measles CPE 38
Brc1ccc(-c2nc3ncccn3c2NC2CCCCC2)o1	none
O=c1oc2ccccc2c(Nc2ccc(O)cc2)c1[N+](=O)[O-]	none
CCOc1cc(C(=O)N(C)Cc2cc3ccccc3[nH]c2=O)cc(OCC)c1OCC	Measles CPE 64
CCN1CCN(C(c2nnnn2Cc2ccc3c(c2)OCO3)C(C)C)CC1 (stereo not given)	Measles CPE 56
O=C(CCCCO)CCCCCCCC[C@H]1N[C@H](CO)[C@H](O)[C@@H]1O[C@@H]1O[C@H](CO)[C@@H](O)[C@H](O)[C@H]1O	none (no result: NFkB transloc inh, FAK inh, HIV Rev-RRE inh, NFkB transloc pot, IL1B cytotox)
CCCn1nc(C(=O)Oc2ccc3c(C)cc(=O)oc3c2)c2ccccc2c1=O	none (no result: NFkB transloc inh, FAK inh, HIV Rev-RRE inh, NFkB transloc pot, IL1B cytotox)
O=C(O)CNC(=O)c1ccccc1NC(=O)c1ccco1	none
CC(=O)Nc1nnc(SCc2ccc(F)cc2)s1	IL1B cytotox 80
O=c1c2c3c(sc2n(CCN2CCCC2)c(=O)n1Cc1ccco1)CCCCC3	none (no result: NFkB transloc inh, FAK inh, HIV Rev-RRE inh, NFkB transloc pot, IL1B cytotox)
O=C(Nn1c(C2CCCCC2)nc2ccccc2c1=O)c1ccc([N+](=O)[O-])cc1	none (no result: NFkB transloc inh, FAK inh, HIV Rev-RRE inh, NFkB transloc pot, IL1B cytotox)
O=C(NCc1cccnc1)C1CCN(C(=O)c2ccc(Cl)cc2Cl)CC1	Measles CPE 35
COc1ccc2c(c1)C(c1ccccc1)=NNC(c1ccco1)=N2	Measles CPE 49
c1ccc(-n2nnnc2-c2cnc(-c3ccncc3)nc2-c2cccs2)cc1	FAK inh 30
CCOC(=O)c1c(C)n(C)c2ccc(OC)c(NC(=O)CN3CCN(C(=O)c4ccco4)CC3)c12	Measles CPE 26
Cc1cc(N2CC(C(=O)NCc3cccs3)CC2=O)ccc1C(C)C (stereo not given)	NFkB transloc inh 46
O=C(Nc1ccc(F)cc1)c1cccc2c1C(=O)N(Cc1ccccn1)C2	IL1B cytotox 94
CS(=O)(=O)N1CCCC(C(=O)NCc2ccccc2Cl)C1 (stereo not given)	Measles CPE 42
Cc1cccc(N=C2Sc3nc4c(C)c(C)ccc4cc3CN2CCN2CCOCC2)c1	Measles CPE 31
CC(=O)Nc1ccccc1-c1nc2ccc(C(=O)N3CCN(c4ccccc4)CC3)cc2[nH]c1=O	NFkB transloc inh 38
CCCC(=O)c1ccc(-c2ccccc2)cc1	none
O=C(OCc1ccc(Cl)cc1Cl)c1ccncc1	NFkB transloc pot 126
CC(=O)Nc1cc(N=Cc2ccc(O)cc2O)c(Cl)cc1Cl	none (no result: NFkB transloc inh, FAK inh, HIV Rev-RRE inh, NFkB transloc pot, IL1B cytotox)
C/C(=N/OCO/N=C(\C)c1ccccc1)c1ccccc1	none (no result: NFkB transloc inh, FAK inh, HIV Rev-RRE inh, NFkB transloc pot, IL1B cytotox)
